Published values of several laboratories.
Protocols differ between the studies behind these lines.
Observed: cell growth or viability

Compound | cell line | test | setting | IC50
O=C(Nc1cccc(-c2cn(Cc3ccc(Cl)cc3)nn2)c1)Nc1ccccc1Br | Huh-7 | CCK-8 | 72 h | 13.5 µM
C=CCn1c(=O)c2cnc(Nc3ccc(N4CCN(C)CC4)cc3)nc2n1-c1ccc2c(n1)[C@@](O)(CC)CC2 | KURAMOCHI | ATP luminescence | 72 h | 1.52 µM
O=[N+]([O-])c1ccc(O)c(C=NNc2ccc(C(F)(F)F)cc2)c1 | HEK-293T | MTT | 24 h | 17 µM
CN1CCC(NC2CCc3[nH]c4c(C(N)=O)ccc(-c5ccccc5Cl)c4c3C2)CC1 (stereo not drawn) | Ramos |  | 96 h | 0.0114 µM
CN1CCN(c2ccc(Nc3c4ccccc4nc4ccccc34)cc2)CC1 | THLE3 | imaging | 72 h | 8.63 µM
Cc1nnc(-c2nn(Cc3ccc(Cl)cc3Cl)c3ccccc23)o1 | HepG2 |  | 48 h | 41.5 µM
COC(=O)c1ccc2c(c1)NC(=O)/C2=C(\Nc1ccc(N(C)C(=O)CN2CCN(C)CC2)cc1)c1ccccc1 | HEK-293T | MTT | 24 h | 0.8 µM
COc1ccc(NC(=O)Nc2ccc(-c3cn(Cc4ccc(Cl)cc4)nn3)cc2)cc1 | Huh-7 | CCK-8 | 72 h | > 50 µM
O=[N+]([O-])c1ccc(O)c(C=NNc2ccc(Cl)cc2)c1 | HEK-293T | MTT | 24 h | 11.4 µM
COc1ccc(NC(=O)Nc2cccc(-c3cn(Cc4cccc(Cl)c4)nn3)c2)cc1 | Huh-7 | CCK-8 | 72 h | 13.5 µM
O=[N+]([O-])c1cc(Br)c(O)c(C=NNc2ccc(C(F)(F)F)cc2)c1 | HEK-293T | MTT | 24 h | 18 µM
O=c1[nH]cc(F)c(=O)[nH]1 | Huh-7 | CCK-8 | 72 h | 17.2 µM
CNC(=O)c1cc(Oc2ccc(NC(=O)Nc3ccc(Cl)c(C(F)(F)F)c3)cc2)ccn1 | THLE3 | imaging | 72 h | 8.78 µM
COc1cccc2c1C(=O)c1c(O)c3c(c(O)c1C2=O)C[C@@](O)(C(=O)CO)C[C@@H]3O[C@H]1C[C@H](N)[C@H](O)[C@H](C)O1 | HEK-293T | MTT | 24 h | 1.39 µM
O=C(Nc1ccc(Cl)cc1)Nc1cccc(-c2cn(Cc3cccc(Br)c3)nn2)c1 | Huh-7 | CCK-8 | 72 h | 32.3 µM
